Results published in ChEMBL document CHEMBL1909586 (Eur J Med Chem, 2011).

Tests used:
[1] = test system: SH-SY5Y; test: Cytotoxicity against human SH-SY5Y cells at 0.1 to 50 uM after 24 hrs by MTT assay; type: cell-based
Procedure, shortened: (§1)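 Cells were SH-SY5Y, grown in DMEM with 10% fetal calf serum and 2 mM glutamine, seeded at 2 × 10^5 cells/well and allowed 24 h at 37 °C/5% CO2. Compound-containing media (0.1–50 µM) were applied for 24 h. After a PBS wash, cells took up MTT (5 mg/mL in PBS) for 4 h. Formazan was dissolved in isopropanol and read at 405 nm. Viability is given as % of control cells.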

[2] = test system: SH-SY5Y; test: Antioxidant activity in human SH-SY5Y cells assessed as inhibition of tert-butyl hydroperoxide-induced intracellular ROS production at 1 uM after 24 hrs using DCFH-DA by fluorescence assay (reference value: 82.4 +/- 6.6 %); type: functional; design: scale not given: the % may be the effect or the level left
[3] = test system: SH-SY5Y; test: Antioxidant activity in human SH-SY5Y cells assessed as inhibition of tert-butyl hydroperoxide-induced intracellular ROS production at 10 uM after 24 hrs using DCFH-DA by fluorescence assay (reference value: 82.4 +/- 6.6 %); type: functional; design: scale not given: the % may be the effect or the level left
[4] = test system: SH-SY5Y; test: Antioxidant activity in human SH-SY5Y cells assessed as inhibition of tert-butyl hydroperoxide-induced intracellular ROS production at 50 uM after 24 hrs using DCFH-DA by fluorescence assay (reference value: 82.4 +/- 6.6 %); type: functional; design: scale not given: the % may be the effect or the level left
[5] = test system: SH-SY5Y; test: Antioxidant activity in human SH-SY5Y cells assessed as inhibition of tert-butyl hydroperoxide-induced intracellular ROS production at 5 uM after 24 hrs using DCFH-DA by fluorescence assay (reference value: 82.4 +/- 6.6 %); type: functional; design: scale not given: the % may be the effect or the level left
[6] = test system: SH-SY5Y; test: Cytotoxicity against human SH-SY5Y cells assessed as reduction in cell viability at 50 uM after 24 hrs by MTT assay; type: cell-based; procedure, shortened: as §1
[7] = molecular target: Cholinesterase (Homo sapiens, UniProt P06276); test: Inhibition of human serum recombinant BChE after 20 mins using butyrylthiocholine iodide as a substrate by Ellman's assay
[8] = molecular target: T1, Acetylcholinesterase (Homo sapiens, UniProt P22303); test: Inhibition of human […] recombinant AChE after 20 mins using acetylthiocholine iodide as a substrate by Ellman's assay
[9] = molecular target: T1, Acetylcholinesterase; test: Inhibition of human AChE-induced amyloid beta (1 to 40) aggregation at 100 uM after 24 hrs by thioflavin T based fluorometric assay

Chain of Cholinesterase (P06276 whole entry): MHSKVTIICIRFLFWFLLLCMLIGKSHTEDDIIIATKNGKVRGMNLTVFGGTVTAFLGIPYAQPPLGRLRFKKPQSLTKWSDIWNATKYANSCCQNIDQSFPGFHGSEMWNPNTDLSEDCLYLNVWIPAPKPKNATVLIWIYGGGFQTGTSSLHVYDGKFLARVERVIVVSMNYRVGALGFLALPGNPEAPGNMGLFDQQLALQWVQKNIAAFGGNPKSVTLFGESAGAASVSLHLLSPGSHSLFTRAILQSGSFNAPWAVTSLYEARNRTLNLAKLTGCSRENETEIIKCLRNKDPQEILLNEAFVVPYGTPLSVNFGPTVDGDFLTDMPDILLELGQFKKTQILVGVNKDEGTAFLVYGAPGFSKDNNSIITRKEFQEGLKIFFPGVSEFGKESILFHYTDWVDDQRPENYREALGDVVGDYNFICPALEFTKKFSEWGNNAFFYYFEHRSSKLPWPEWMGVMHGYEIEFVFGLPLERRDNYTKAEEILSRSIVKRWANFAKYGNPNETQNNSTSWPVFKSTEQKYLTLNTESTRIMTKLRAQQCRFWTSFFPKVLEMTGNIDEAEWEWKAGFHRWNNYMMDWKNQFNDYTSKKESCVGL
T1 sequence (P22303 whole entry): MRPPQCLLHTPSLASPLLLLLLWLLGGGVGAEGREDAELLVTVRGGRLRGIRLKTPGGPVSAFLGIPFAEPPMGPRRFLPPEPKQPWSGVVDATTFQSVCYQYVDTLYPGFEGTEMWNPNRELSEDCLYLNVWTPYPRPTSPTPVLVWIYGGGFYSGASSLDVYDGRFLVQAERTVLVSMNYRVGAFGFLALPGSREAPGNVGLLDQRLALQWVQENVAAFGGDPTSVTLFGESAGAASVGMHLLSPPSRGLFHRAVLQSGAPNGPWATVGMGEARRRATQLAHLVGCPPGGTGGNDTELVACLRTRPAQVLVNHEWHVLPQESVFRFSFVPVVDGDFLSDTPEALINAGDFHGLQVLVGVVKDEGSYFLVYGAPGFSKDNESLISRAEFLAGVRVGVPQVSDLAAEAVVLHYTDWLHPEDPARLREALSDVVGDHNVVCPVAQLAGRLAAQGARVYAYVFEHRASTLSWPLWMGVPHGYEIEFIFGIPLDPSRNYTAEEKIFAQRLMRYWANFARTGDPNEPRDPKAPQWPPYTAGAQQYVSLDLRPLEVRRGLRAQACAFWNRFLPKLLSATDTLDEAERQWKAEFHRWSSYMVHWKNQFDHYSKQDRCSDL

SMILES | Activity [1] | Activity [2] [%] | Activity [3] [%] | Activity [4] [%] | Activity [5] [%] | Activity [6] [%] | IC50 [7] [nM] | IC50 [8] [nM] | inhibition [9] [%]
COc1cccc(C(C)N(C)CCCNC(=O)CCCCC2CCSS2)c1 (mixture of isomers) | Non-toxic | 82.5 | 68.8 | 46.4 | 80 | – | – | – | –
O=C(CCCCc1cccs1)NCCCNc1c2c(nc3cc(Cl)ccc13)CCCC2 | – | 81 | 80.2 | – | 79.8 | 80 | – | – | –
O=C(CCCC[C@@H]1CCSS1)NCCCNc1c2c(nc3cc(Cl)ccc13)CCCC2 | – | – | – | – | – | – | 12.6 | – | –
COc1cc2nc(Cl)nc(NCCCNC(=O)CCCCC3CCSS3)c2cc1OC (racemic) | – | 82 | 63.4 | – | 73.5 | 30 | 205000 | – | –
O=C(CCCC[C@H]1CCSS1)NCCCNc1c2c(nc3cc(Cl)ccc13)CCCC2 | – | – | – | – | – | – | 12.1 | 0.471 | –
CCN(CCCCCCNC(=O)CCCCC1CCSS1)Cc1ccccc1OC (racemic) | Non-toxic | 80.8 | 69.6 | 37.6 | 75.8 | – | – | – | 16.8
CC(c1cccc(OCCCNC(=O)CCCCC2CCSS2)c1)N(C)C (mixture of isomers) | Non-toxic | 80.3 | 48 | 34.4 | 76.8 | – | – | – | –
O=C(CCCCC1CCSS1)NCCCNc1c2c(nc3cc(Cl)ccc13)CCCC2 (racemic) [LIPOCRINE] | – | 83.2 | 50 | 31 | 65 | – | – | – | 61.8
